Tested on: HEK-293T
Experiment: Multiplex assay against HEK293T;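 as to Population Tubulin-Different-Phenotype (%): share of the cells with healthy nuclei that show this phenotype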
Format: toxicity, cell-based
Settings: human
Method in brief: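 Tubulin, mitochondrial-mass and membrane-permeability phenotypes are per cents of healthy-nucleus cells. Cells were gated by CellPathfinder machine learning into Hoechst high-intensity objects or normal cells, normal cells into healthy, pyknosed or fragmented nuclei, and pyknosed cells into mitotic or apoptotic. Before that, live cells stained at seeding with Hoechst33342, BioTracker Green Microtubule Cytoskeleton Dye, MitoTracker Red and Annexin V Alexa Fluor 680 were imaged on a CQ1 microscope at 37°C and 5% CO2 after compound addition.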

[1] = 12 h, 1 µM, compound concentration 1 uM, replicate 1
[2] = 12 h, 1 µM, compound concentration 1 uM, replicate 2
[3] = 12 h, 10 µM, compound concentration 10 uM, replicate 1
[4] = 12 h, 10 µM, compound concentration 10 uM, replicate 2
[5] = 24 h, 1 µM, compound concentration 1 uM, replicate 1
[6] = 24 h, 1 µM, compound concentration 1 uM, replicate 2
[7] = 24 h, 10 µM, compound concentration 10 uM, replicate 1
[8] = 24 h, 10 µM, compound concentration 10 uM, replicate 2

C=CC(=O)Nc1ccc2[nH]c(=O)n(C3CCN(Cc4ccc(-c5nc6cc[nH]c(=O)c6cc5-c5ccccc5)cc4)CC3)c2c1 [Borussertib]
Population Apoptotic (%) [1]: 18%
Population Fragmented Nuclei (%) [1]: 16%
Population Healthy Nuclei (%) [1]: 66%
Population Hoechst High Intensity Objects (%) [1]: 13%
Population Membrane Permeable-Phenotype (%) [1]: 5%
Population Mitochondria Different-Phenotype (%) [1]: 5%
Population Mitotic Cells (%) [1]: 81%
Population Normal (%) [1]: 86%
Population Pyknosed Nuclei (%) [1]: 17%
Population Tubulin-Different-Phenotype (%) [1]: 5%
Total Cell Count [1]: 656
Population Apoptotic (%) [2]: 14%
Population Fragmented Nuclei (%) [2]: 7%
Population Healthy Nuclei (%) [2]: 86%
Population Hoechst High Intensity Objects (%) [2]: 3%
Population Membrane Permeable-Phenotype (%) [2]: 3%
Population Mitochondria Different-Phenotype (%) [2]: 12%
Population Mitotic Cells (%) [2]: 85%
Population Normal (%) [2]: 96%
Population Pyknosed Nuclei (%) [2]: 5%
Population Tubulin-Different-Phenotype (%) [2]: 12%
Total Cell Count [2]: 1375
Population Apoptotic (%) [3]: 24%
Population Fragmented Nuclei (%) [3]: 17%
Population Healthy Nuclei (%) [3]: 48%
Population Hoechst High Intensity Objects (%) [3]: 13%
Population Membrane Permeable-Phenotype (%) [3]: 9%
Population Mitochondria Different-Phenotype (%) [3]: 25%
Population Mitotic Cells (%) [3]: 75%
Population Normal (%) [3]: 86%
Population Pyknosed Nuclei (%) [3]: 33%
Population Tubulin-Different-Phenotype (%) [3]: 44%
Total Cell Count [3]: 585
Population Apoptotic (%) [4]: 17%
Population Fragmented Nuclei (%) [4]: 4%
Population Healthy Nuclei (%) [4]: 84%
Population Hoechst High Intensity Objects (%) [4]: 4%
Population Membrane Permeable-Phenotype (%) [4]: 12%
Population Mitochondria Different-Phenotype (%) [4]: 43%
Population Mitotic Cells (%) [4]: 82%
Population Normal (%) [4]: 95%
Population Pyknosed Nuclei (%) [4]: 11%
Population Tubulin-Different-Phenotype (%) [4]: 82%
Total Cell Count [4]: 1080
Population Apoptotic (%) [5]: 15%
Population Fragmented Nuclei (%) [5]: 14%
Population Healthy Nuclei (%) [5]: 75%
Population Hoechst High Intensity Objects (%) [5]: 11%
Population Membrane Permeable-Phenotype (%) [5]: 8%
Population Mitochondria Different-Phenotype (%) [5]: 3%
Population Mitotic Cells (%) [5]: 84%
Population Normal (%) [5]: 88%
Population Pyknosed Nuclei (%) [5]: 9%
Population Tubulin-Different-Phenotype (%) [5]: 10%
Total Cell Count [5]: 716
Population Apoptotic (%) [6]: 11%
Population Fragmented Nuclei (%) [6]: 19%
Population Healthy Nuclei (%) [6]: 77%
Population Hoechst High Intensity Objects (%) [6]: 4%
Population Membrane Permeable-Phenotype (%) [6]: 9%
Population Mitochondria Different-Phenotype (%) [6]: 4%
Population Mitotic Cells (%) [6]: 88%
Population Normal (%) [6]: 95%
Population Pyknosed Nuclei (%) [6]: 3%
Population Tubulin-Different-Phenotype (%) [6]: 19%
Total Cell Count [6]: 2108
Population Apoptotic (%) [7]: 34%
Population Fragmented Nuclei (%) [7]: 15%
Population Healthy Nuclei (%) [7]: 60%
Population Hoechst High Intensity Objects (%) [7]: 16%
Population Membrane Permeable-Phenotype (%) [7]: 8%
Population Mitochondria Different-Phenotype (%) [7]: 33%
Population Mitotic Cells (%) [7]: 65%
Population Normal (%) [7]: 83%
Population Pyknosed Nuclei (%) [7]: 23%
Population Tubulin-Different-Phenotype (%) [7]: 68%
Total Cell Count [7]: 518
Population Apoptotic (%) [8]: 16%
Population Fragmented Nuclei (%) [8]: 8%
Population Healthy Nuclei (%) [8]: 83%
Population Hoechst High Intensity Objects (%) [8]: 9%
Population Membrane Permeable-Phenotype (%) [8]: 9%
Population Mitochondria Different-Phenotype (%) [8]: 43%
Population Mitotic Cells (%) [8]: 83%
Population Normal (%) [8]: 90%
Population Pyknosed Nuclei (%) [8]: 8%
Population Tubulin-Different-Phenotype (%) [8]: 90%
Total Cell Count [8]: 1115
